Data taken from ChEMBL document CHEMBL1142792, “Structure-activity relationship studies of salubrinal lead to its active biotinylated derivative” (Bioorg Med Chem Lett, 2005).

Test system: PC-12; call rule not given here
Assay: Cytoprotective activity on rat tunicamycin treated rat pheochromocytoma cell line PC12 from apoptosis induced by Endoplasmic reticulum stress
Assay type: functional, cell-based
How it was run: (§1)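 PC12 cells exposed to tunicamycin (ER-stress inducer) together with graded compound doses for 37 h; viability read as cellular ATP content. Positive control: zVAD.fmk 100 µM. EC50 taken as concentration giving half-maximal rescue from cell death relative to the Tm-only control.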

Row | SMILES | EC50
1 | O=C(CCc1ccccc1)NC(NC(=S)Nc1ccccn1)C(Cl)(Cl)Cl (stereo unspecified) | 33 µM
2 | O=C(/C=C/c1ccccc1C(F)(F)F)NC(/N=C(\S)Nc1ccccn1)C(Cl)(Cl)Cl (stereo unspecified) | 38 µM
3 | O=C(/C=C/c1ccccc1Cl)NC(NC(=S)Nc1ccccn1)C(Cl)(Cl)Cl (stereo unspecified) | 40 µM
4 | CCCC/N=C(\S)NC(NC(=O)/C=C/c1ccccc1)C(Cl)(Cl)Cl (stereo unspecified) | 24 µM
5 | O=C(/C=C/c1ccccc1)NC(NC(=S)NC(=O)c1ccccc1)C(Cl)(Cl)Cl (stereo unspecified) | > 100 µM
6 | O=C(/C=C/c1ccc([N+](=O)[O-])cc1)NC(/N=C(\S)Nc1ccccn1)C(Cl)(Cl)Cl (stereo unspecified) | 28 µM
7 | Nc1ccc(/C=C/C(=O)NC(/N=C(\S)Nc2ccccn2)C(Cl)(Cl)Cl)cc1 (stereo unspecified) | 56 µM
8 | O=C(/C=C/c1ccc(F)cc1F)NC(/N=C(\S)Nc1ccccn1)C(Cl)(Cl)Cl (stereo unspecified) | 72 µM
9 | O=C(/C=C/c1cccs1)NC(NC(=S)Nc1ccccn1)C(Cl)(Cl)Cl (stereo unspecified) | 41 µM
10 | O=C(/C=C/C1CCCCC1)NC(NC(=S)Nc1ccccn1)C(Cl)(Cl)Cl (stereo unspecified) | 29 µM
11 | O=C(/C=C/c1cccnc1)NC(NC(=S)Nc1ccccn1)C(Cl)(Cl)Cl (stereo unspecified) | 30 µM
12 | O=C(/C=C/c1ccccc1)NC(NC(=S)Nc1ccccn1)C(Cl)(Cl)Cl (stereo unspecified) | 40 µM
13 | O=C(/C=C/c1ccccc1)NC(NC(=S)Nc1ccccn1)C(Cl)Cl (stereo unspecified) | 75 µM
14 | O=C(/C=C/c1ccc(Br)cc1)NC(NC(=S)Nc1ccccn1)C(Cl)(Cl)Cl (stereo unspecified) | 50 µM
15 | O=C(/C=C/c1ccccc1)NC(NC(=S)Nc1ccccn1)C(Br)(Br)Br (stereo unspecified) | 51 µM
16 | O=C(/C=C/c1ccccc1)NC(NC(=S)Nc1cccc2cccnc12)C(Cl)(Cl)Cl (stereo unspecified) [SALUBRINAL] | 15 µM

Test system: PC-12
Assay: Cytoprotective activity on rat tunicamycin treated rat pheochromocytoma cell line PC12 from apoptosis induced by Endoplasmic reticulum stress; NA = Not active upto 100 uM
Assay type: functional, cell-based
How it was run: as §1

Row | SMILES | EC50
17 | O=C(/C=C/c1ccccc1)NC(CO)/N=C(\S)Nc1ccccn1 (stereo unspecified) | Not Active
18 | CCOC(=O)C(/N=C(\S)Nc1ccccn1)NC(=O)/C=C/c1ccccc1 (stereo unspecified) | Not Active
19 | CCCCOc1ccc(/C=C/C(=O)NC(/N=C(\S)Nc2ccccn2)C(Cl)(Cl)Cl)cc1 (stereo unspecified) | Not Active
20 | CC(C)=CC(=O)NC(/N=C(\S)Nc1ccccn1)C(Cl)(Cl)Cl (stereo unspecified) | Not Active
21 | O=C(NC(NC(=S)Nc1ccccn1)C(Cl)(Cl)Cl)c1ccccc1 (stereo unspecified) | Not Active
22 | O=C(/C=C/c1ccccc1)NC(NC(=S)Nc1cnc2ccccc2c1)C(Cl)(Cl)Cl (stereo unspecified) | Not Active
23 | O=C(/C=C/c1ccccc1)NC1CSC(Nc2ccccn2)=N1 (stereo unspecified) | Not Active

Test system: PC-12
Assay: Cytoprotective activity on rat tunicamycin treated rat pheochromocytoma cell line PC12 from apoptosis induced by Endoplasmic reticulum stress; TX=Toxic
Assay type: functional, cell-based
How it was run: as §1

Row | SMILES | EC50
24 | O=C(/C=C/c1ccccc1)NNC(=S)Nc1ccccn1 | Toxic
25 | O=C(/C=C/c1ccccc1)NCCNC(=S)Nc1ccccn1 | Toxic
26 | O=C(/C=C/c1ccccc1)NC(/N=C(\S)Nc1ccccn1)C(F)(F)F (stereo unspecified) | Toxic
